From PubChem
GRIN3A LBD mod – binders of NR3A ligand-binding domain, primary screen, biophysical, differential scanning fluorimetry, uHTS | NR3A LBD differential scanning fluorimetry, Tm shift; 0% = protein alone, 100% = glycine-bound protein | Glutamate receptor ionotropic, NMDA 3A (GRIN3A) ligand-binding domain | 340,000 compounds, 2.5% hits | Tm shift relative to glycine control, % at 25 µM | AID 1259313, 2017;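 active = melting temperature shift of at least 10% of the positive control shift, at one fixed dose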
MPTP block – mitochondrial permeability transition pore inhibitors, primary screen, biochemical, isolated mouse mitochondria, absorbance. 360,000 compounds, 1.4% hits. inhibition, % at 10 µM. Ca2+ swelling absorbance, 30 min;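 active = inhibition of 50% or more, scaled per plate between neutral and stimulator controls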;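 also: 0% = DMSO wells given calcium and 100% = 1 mM EGTA wells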
aDG glyco act – activators of alpha-DG glycosylation, primary screen, uHTS, Pro5-aDG cells, AlphaScreen; 360,000 compounds, 0.22% hits; activation, % at 10 µM; AID 624168, 2012; alpha-DG glycosylation AlphaScreen (IIH6); 0% Pro5, 100% B10-LARGE cell signal;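 active = activation of at least 8% versus controls, or a plate z-score of at least 8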;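 also: Pro5 are CHO cells carrying HIG-tagged alpha-DG that lacks glycosylation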
proCasp7 act – procaspase-7 activators, primary screen, counter-screen for procaspase-3 activator project, biochemical, absorbance, HTS, human; Caspase-7 (Homo sapiens), P55210; recombinant procaspase-7, Ac-DEVD-pNA absorbance 405 nm; D23A/D198A/D206A triple mutant, cannot self-cleave; scale: DMSO 0, 5 µM enzyme 100; activation, % at 8.5 µM; 330,000 compounds, 0.093% hits; AID 463210, 2010;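 active = percent activation above the screen-wide mean plus 3 SD, cut at about 25% in these data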
Target sequence (P55210 whole entry D23A/D198A/D206A): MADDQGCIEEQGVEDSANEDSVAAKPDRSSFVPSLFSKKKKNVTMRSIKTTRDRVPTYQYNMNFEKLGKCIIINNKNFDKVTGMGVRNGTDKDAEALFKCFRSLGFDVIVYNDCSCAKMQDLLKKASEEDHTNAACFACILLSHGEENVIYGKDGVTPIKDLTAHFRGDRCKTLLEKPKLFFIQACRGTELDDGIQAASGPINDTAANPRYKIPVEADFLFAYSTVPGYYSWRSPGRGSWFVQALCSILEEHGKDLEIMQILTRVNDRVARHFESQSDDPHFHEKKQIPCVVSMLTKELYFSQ
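System: Procaspase-7 triple mutant (PC-7 D3A); measure: % activation from two-timepoint absorbance difference, scaled to controls; times: 1 h compound preincubation, 2 h substrate cleavage, 25 °C; also added: Ac-DEVD-pNA substrate, 400 µM as added; measured by: Epi-absorbance of released pNA at 405 nm, two timepoints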
proCasp3 act – activators of human procaspase-3 D3A mutant, primary screen, biochemical, absorbance, PC-3 D3A mutant, single concentration | recombinant procaspase-3 D3A, Ac-DEVD-pNA absorbance 405 nm | AID 463141, 2010 | activation, % at 8.5 µM | 330,000 compounds, 0.11% hits | Caspase-3 (Homo sapiens), P42574;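 active = activation above the mean of all tested compounds plus 3 SD, cut at about 21% in these data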;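 also: 0% = DMSO alone and 100% = DMSO wells spiked with extra 5 µM PC-3 D3A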
Target sequence (P42574 whole entry D9A/D28A/D175A): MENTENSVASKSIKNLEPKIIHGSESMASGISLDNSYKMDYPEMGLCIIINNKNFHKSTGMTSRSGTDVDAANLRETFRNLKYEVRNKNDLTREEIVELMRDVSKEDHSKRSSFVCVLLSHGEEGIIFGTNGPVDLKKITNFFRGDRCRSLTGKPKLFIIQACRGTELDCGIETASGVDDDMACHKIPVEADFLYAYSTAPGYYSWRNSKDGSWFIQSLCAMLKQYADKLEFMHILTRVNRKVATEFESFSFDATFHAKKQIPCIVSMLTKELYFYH
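Technique: 405 nm absorbance of p-nitroaniline, reads at 0 and 120 min; Test system: Procaspase-3 D3A mutant; Incubation: 1 h enzyme-compound preincubation, then 2 h substrate reaction, 25 °C; Repeats: singlicate, each compound tested once; Benchmarks: low control DMSO wells, high control DMSO plus 5 µM PC-3 D3A.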
MPTP counter – fluorescence retest of MPTP screen hits in isolated mitochondria, single concentration. shares compounds with MPTP block. membrane potential, Rhodamine 123 fluorescence. inhibition, % at 10 µM. 5,000 compounds, 78% hits; in the data active = inhibition above about 22%;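 also: 0% = DMSO vehicle and 100% = positive control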
MPTP abs DR – mitochondrial permeability transition pore inhibitors, dose response, biochemical, absorbance, uHTS hits; IC50, µM; 780 compounds, 58% hits; isolated mitochondria swelling; shares compounds with MPTP block; in the data active = IC50 below about 20 µM
MPTP cs DR – fluorescent counter-screen in isolated mitochondria, dose response, counter-screen for MPTP inhibitor project, biochemical, fluorescence, uHTS hits. shares compounds with MPTP block. isolated mitochondria counterscreen, fluorescence read-out. IC50, µM. 780 compounds, 49% hits. AID 651564, 2012; in the data active = IC50 below about 80 µM
* = called active by the depositor; i = inactive; . = no result shown. The list is not random: actives were taken first. Their share in the collection is about 3.7%.

SMILES	GRIN3A LBD mod	MPTP block	aDG glyco act	proCasp7 act	proCasp3 act	MPTP counter	others
CC(C)(C)c1cc(C(=O)Nc2ccc(F)cc2)n(Cc2ccc(F)cc2)n1	5	80*	0	6	5	87*
COCCCNC(=O)c1ccc2nc([C@@H]3O[C@H](CO)[C@H](O)[C@H](O)[C@H]3O)[nH]c2c1	.	0	0	.	.	.
O=C(c1ccccc1)N1CCN(c2ncnc3sc4c(c23)CCC4)CC1	0	53*	3	6	3	45*
COc1cccc(/C=C2/Sc3ccc(C(=O)NCCN4CCCCCC4)cc3NC2=O)c1	-7	95*	4	-9	-8	-7
COC(=O)c1cccc(NC(=S)Nc2cc(Cl)ccc2OC)c1	-1	1	0	-15	-3	.
Cc1cc2oc(=O)cc(CN(C)Cc3ccccc3)c2cc1C	.	-2	0	.	.	.
Cc1ccccc1C(=O)NCCCCc1ccccc1	0	1	0	4	-3	.
COc1ccccc1CNC(=O)COC(=O)Cn1cnc2ccccc21	0	-1	0	1	3	.
CCNC(=O)C1(C)CCCN(C(=O)c2cc(C)n(C(C)(C)C)n2)C1 (configuration not stated)	.	1	0	.	.	.
Cc1ccc(NS(=O)(=O)c2ccc(-n3cccn3)cc2)c(Cl)c1	.	1	0	.	.	.
CC(C)N1CC(=O)N2CSCC2C1=O (configuration not stated)	.	0	0	.	.	.
COc1ccccc1N1CCN(C(=O)Nc2ccc(F)c(Cl)c2)CC1	-3	4	0	-7	2	.
Cc1nc(NC(=O)c2ccccc2)sc1-c1csc(Nc2cccc(F)c2)n1	.	.	.	-11	-12	.
O=C(Nc1ccc(OC(F)(F)F)cc1)Oc1ccccc1N1CCOCC1	3	88*	0	-1	3	82*
CCCCCC/C(C)=C1/SC(=S)NC1=O	-12	83*	0	-3	2	75*
COc1ccccc1NC(=O)c1nnn(Cc2ccccc2)c1NC(=O)C(F)(F)F	-5	74*	0	-7	-4	73*
CCN1/C(=C\c2ccc3cc(C)ccc3[n+]2CC)Sc2cc(C)c(C)cc21	-3	85*	3	.	.	85*
N=C(N)SCc1cn(-c2ccccc2)nc1-c1ccc(Br)cc1	-9	76*	-1	.	.	-10
Cc1cc(C(=O)N/N=C\c2cc(C(C)(C)C)ccc2O)n[nH]1	-8	2	2	-49	-39	.
CCCc1ccc(Oc2cn[nH]c2-c2ccc(O)c(C)c2O)cc1	7	89*	1	16	-7	83*
CCOC(=O)[C@]12CCC=C1N(Cc1ccc(Cl)cc1Cl)C(=O)[C@H](CC(=O)NCC1CCCCC1)C2	.	-2	0	.	.	.
CC1CCN(S(=O)(=O)c2ccc(C(=O)Nc3ccccc3-c3nc4ccccc4[nH]3)cc2)CC1	31*	94*	0	5	6	64*
CCCCCCCCN1C(=O)[C@H](CC(=O)NCCCOC)C[C@@]2(C(=O)OC)CCCCC=C12	.	-2	0	.	.	.
Cc1ccccc1OCCCCc1c(C)n[nH]c1C	0	101*	3	-6	4	98*
COc1ccccc1-n1c(SCC(=O)NC2CCS(=O)(=O)C2)nc2cc([N+](=O)[O-])ccc21 (configuration not stated)	0	1	0	5	4	.
SMILES	GRIN3A LBD mod	MPTP block	aDG glyco act	proCasp7 act	proCasp3 act	MPTP counter	others
CC(C)c1ccc(NC2CCCN(C(=O)CN3CCCCC3=O)C2)cc1 (configuration not stated)	.	-1	0	.	.	.
CCc1c(C)nc2ccc(Br)cc2c1Cl	2	97*	0	6	-1	93*
C/C(=N\NC(=O)C(=O)Nc1ccc(C)c(Cl)c1)c1ccncc1	2	55*	1	-1	0	8	MPTP abs DR=1.5*;MPTP cs DR=<2.5*
CC(=O)c1ccc(OCc2cc(C(=O)N3CCC(c4ccncc4)CC3)no2)cc1	-1	96*	1	4	2	87*
O=C(Nc1ccc(F)cc1)Oc1ccccc1N1CCOCC1	2	7	0	-2	2	.
Cc1ccc(S(=O)(=O)N2CCN(C(=O)c3nn(C(C)C)c(=O)c4ccccc34)CC2)cc1C	-5	0	0	13	1	.
CCOc1ccc2nc(NC3=NC(C)(C)C=C(C)N3)nc(C)c2c1	-1	86*	0	4	11	85*
COc1ccc([N+](=O)[O-])cc1N(CC(O)CN(CC(C)C)CC(C)C)S(=O)(=O)c1ccccc1 (configuration not stated)	-30	2	0	5	1	.
CCOc1ccccc1N1CCN(C(=O)Nc2ccc(F)c(Cl)c2)CC1	-1	88*	0	5	-4	93*
Cc1ccc(S(=O)(=O)C(C#N)c2nc3ccccc3nc2N2CC(C)OC(C)C2)cc1C (configuration not stated)	-3	44	0	-9	2	.
Cc1cccnc1NC(=S)Nc1ccc(Cl)c(Cl)c1	-12	90*	0	-7	0	97*
CC(C)(C)C(=O)NC(=S)NNC(=O)C(c1ccccc1)c1ccccc1	-1	92*	1	0	7	-8
C[C@@H](C(=O)OCC(=O)c1ccccc1)N1C(=O)C2CCCCC2C1=O (some centres not stated)	2	-2	0	-3	2	.
COC(=O)c1sc(NC(=O)c2ccc([N+](=O)[O-])o2)c(C#N)c1C	-3	92*	0	-12	-5	81*
